Data on one molecule can be found in ChEMBL document CHEMBL3414472, “Synthesis, SAR, and series evolution of novel oxadiazole-containing 5-lipoxygenase activating protein inhibitors: discovery of 2-[4-(3-{(r)-1-[4-(2-amino-pyrimidin-5-yl)-phenyl]-1-cyclopropyl-ethyl}-[1,2,4]oxadiazol-5-yl)-pyrazol-1-yl]-N,N-dimethyl-acetamide (BI 665915)” (J Med Chem, 2015).

Structures are written as SMILES. Where only a bound is given, the exact number is not on record here.

Broadly, the MRT is the average time that molecules of a dose stay in the body. As a reminder, the efflux ratio is the permeability from basolateral to apical divided by that in the opposite direction, in the common usage. What is called inhibition is how much of the control response was suppressed. By IC50 is commonly meant the concentration that gives 50% inhibition. Usually bioavailability stands for dose-corrected exposure relative to a reference, in per cent. In general, fraction unbound refers to the share of the substance not bound to proteins or other matrix.

Data set [1] in a line: Mean residence time in rat at 1 mg/kg, iv. The class given is ADME, organism-based. Set-up: dose 1 mg/kg, route intravenous. Conditions: in vivo; call rule not given here. Put shortly:
(§1)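 iv 1 mg/kg in 70 % PEG; po 10 mg/kg as suspension in 0.5 % methyl cellulose/0.015 % Tween. Blood sampled at 11 timepoints (0, 5, 15, 30 min, 1, 2, 4, 6, 8, 12, 24 h) per dose; mean of n = 3. Clearance expressed as percent of hepatic blood flow.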

The nature of data set [2]: Efflux ratio of permeability across human Caco2 cells. Type of data set: ADME, cell-based. The following applies: Caco-2. In short, it runs like this: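 Caco-2 cells were seeded at 1-2 x 10^5 cells/cm2 on 0.4 µm PET filter inserts and cultured 10 to 25 days. Compound in HTP-4 transport buffer was added to the apical or basolateral donor side for A-B or B-A transport. Donor and receiver samples were taken up to 2 h and measured by LC/MS/MS. Each value is from duplicate 6-timepoint curves (0 to 2 h).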
Background: Caco-2 monolayers are a common model of the intestinal barrier.

Data set [3] deals with Prostaglandin G/H synthase 1 (Homo sapiens) (UniProt P23219). Kind of data set: Inhibition of cyclooxygenase-1 (unknown origin) at 10 uM relative to control.
Data set [4] deals with Mus musculus. Kind of data set: In vivo inhibition of FLAP in C57BL/6 mouse assessed as LTB4 production in calcimycin-stimulated whole blood at 1 mg/kg, po after 2 hrs by ELISA (reference value: 100 +/- 13.3%). Set-up: scale not given: the % may be the effect or the level left. The class given is functional.
Data set [5] has as its system Mus musculus. Kind of data set: In vivo inhibition of FLAP in C57BL/6 mouse assessed as LTB4 production in calcimycin-stimulated whole blood at 3 mg/kg, po after 2 hrs by ELISA (reference value: 100 +/- 13.3%). Type of data set: functional. Set-up: scale not given: the % may be the effect or the level left. In general terms: In an ELISA, binding on a coated surface is turned into a signal by an enzyme label.

The target in data set [6] is T1, Arachidonate 5-lipoxygenase-activating protein (Homo sapiens, UniProt P20292).
T1 sequence (P20292 whole entry): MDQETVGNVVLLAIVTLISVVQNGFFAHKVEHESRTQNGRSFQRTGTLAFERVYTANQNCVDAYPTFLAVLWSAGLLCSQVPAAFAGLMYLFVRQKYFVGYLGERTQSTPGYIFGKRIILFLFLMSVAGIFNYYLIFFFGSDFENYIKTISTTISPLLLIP
As to the kind of experiment: Displacement of [125I]-L-691831 from human FLAP expressed in insect SF9 cell membranes after 2 hrs by Topcount analysis. (In general: Loss of bound radioactivity is the signal in a displacement assay; it reports binding, not function.)

Data set [7] can be described thus: Volume of distribution at steady state in rat at 1 mg/kg, iv and 10 mg/kg, po. Type of data set: ADME, organism-based. The following applies: in vivo, read-out: Vdss. In short, it runs like this:
as §1

Data set [8] is described as follows: Oral bioavailability in cynomolgus monkey at 10 mg/kg. The class given is ADME, organism-based, Macaca fascicularis. The following applies: in vivo. Put shortly: as §1
The target of data set [9] is T2, Cytochrome P450 3A4 (Homo sapiens, UniProt P08684). As to the kind of experiment: Inhibition of CYP3A4 in human liver microsomes using midazolam as substrate preincubated for 10 mins followed by NADPH addition measured after 6 mins. The class given is ADME. In short, it runs like this:
(§2)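 Human liver microsomes (0.05 mg/mL protein) with cocktail substrates: 4 µM diclofenac (2C9), 3 µM dextromethorphan (2D6), 2.5 µM midazolam (3A4). Compound in 0.1 M potassium phosphate pH 7.4 preincubated 10 min at 37 °C; NADPH added, reaction 6 min at 37 °C.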

Data set [10] addresses T2, Cytochrome P450 3A4. Kind of data set: Time-dependent inhibition of CYP3A4 in human liver microsomes using midazolam as substrate up to 100 uM by LC/MS/MS analysis. Type of data set: ADME. In short, it runs like this:
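Primary incubation: 0.1 mg/ml human liver microsomes, 100 mM phosphate pH 7.4, 1 mM NADPH, 37 °C, compound 0 to 100 µM (7 concentrations). Aliquots taken at 0, 1, 3, 5, 15, 30 min into secondary incubation with 15 µM midazolam and 1 mM NADPH, quenched after 8 min; 1'-hydroxymidazolam measured by LC/MS/MS against a d4 internal standard.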

Data set [11] is described as follows: Oral bioavailability in rat at 10 mg/kg. The class given is ADME, organism-based. Conditions: in vivo. Put shortly:
as §1

A further data set has as its target Cytochrome P450 2C9 (Homo sapiens, UniProt P11712). Kind of data set: Inhibition of CYP2C9 in human liver microsomes using dichlofenac as substrate preincubated for 10 mins followed by NADPH addition measured after 6 mins. The class given is ADME. In short, it runs like this:
as §2

The test system of the next data set is Hepatocyte. Kind of data set: Unbound clearance in human hepatocytes at 1 uM measured over 6 hrs by LC/MS analysis relative to hepatic blood flow. Type of data set: ADME, cell-based, Liver. Put shortly: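 Cryopreserved human hepatocytes (1 million cells/mL) with 1 µM compound at 37 °C for 6 h; compound remaining measured by LC/MS over a duplicate 6-timepoint (0 to 6 h) curve. Clearance derived from the ln(% remaining) vs time slope and corrected by the human plasma unbound fraction; expressed as percent of hepatic blood flow.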

The test system of data set [12] is Mus musculus. As to the kind of experiment: In vivo inhibition of FLAP in C57BL/6 mouse assessed as LTB4 production in calcimycin-stimulated whole blood at 30 mg/kg, po after 2 hrs by ELISA (reference value: 100 +/- 13.3%). The class given is functional. The arrangement: scale not given: the % may be the effect or the level left.
In the next data set the test system is Rattus norvegicus. Kind of data set: Clearance in rat at 1 mg/kg, iv and 10 mg/kg, po relative to hepatic blood flow. The class given is ADME, organism-based, Liver. The following applies: in vivo. In short, it runs like this: as §1
A short description of data set [13]: Fraction unbound in human plasma by equilibrium dialysis method. The class given is ADME, cell-free. In short, it runs like this: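 Unbound fraction in human plasma determined by equilibrium dialysis, in duplicate.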
Data set [14] has as its target T3, Prostaglandin G/H synthase 2 (Homo sapiens) (UniProt P35354).
T3 sequence (whole entry): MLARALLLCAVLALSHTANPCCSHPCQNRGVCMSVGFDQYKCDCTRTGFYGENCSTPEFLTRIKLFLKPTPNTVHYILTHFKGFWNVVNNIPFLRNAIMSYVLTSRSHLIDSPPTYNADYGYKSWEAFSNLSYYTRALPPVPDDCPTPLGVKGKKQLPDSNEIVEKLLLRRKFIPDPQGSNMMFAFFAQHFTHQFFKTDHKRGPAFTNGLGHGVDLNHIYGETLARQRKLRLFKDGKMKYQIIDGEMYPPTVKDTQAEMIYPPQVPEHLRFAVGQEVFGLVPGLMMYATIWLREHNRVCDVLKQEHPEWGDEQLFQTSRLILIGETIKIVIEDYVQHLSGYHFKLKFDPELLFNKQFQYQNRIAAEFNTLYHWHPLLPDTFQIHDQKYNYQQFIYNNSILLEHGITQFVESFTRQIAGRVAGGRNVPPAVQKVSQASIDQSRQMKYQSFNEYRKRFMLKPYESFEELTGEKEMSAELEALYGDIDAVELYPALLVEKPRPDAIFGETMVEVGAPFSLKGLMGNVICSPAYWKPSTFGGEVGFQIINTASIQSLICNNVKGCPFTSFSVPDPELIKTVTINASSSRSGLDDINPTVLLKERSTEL
As to the kind of experiment: Inhibition of cycloxygenase-2 (unknown origin) at 10 uM relative to control.

A short description of data set [15]: Plasma concentration in C57BL/6 mouse at 100 mg/kg, po after 2 hrs. The class given is ADME, organism-based. The arrangement: dose 100 mg/kg, route oral.
The test system of data set [16] is Mus musculus. Kind of data set: In vivo inhibition of FLAP in C57BL/6 mouse assessed as LTB4 production in calcimycin-stimulated whole blood at 100 mg/kg, po after 2 hrs by ELISA (reference value: 100 +/- 13.3%). Type of data set: functional. Set-up: scale not given: the % may be the effect or the level left.

T2 sequence (P08684 whole entry): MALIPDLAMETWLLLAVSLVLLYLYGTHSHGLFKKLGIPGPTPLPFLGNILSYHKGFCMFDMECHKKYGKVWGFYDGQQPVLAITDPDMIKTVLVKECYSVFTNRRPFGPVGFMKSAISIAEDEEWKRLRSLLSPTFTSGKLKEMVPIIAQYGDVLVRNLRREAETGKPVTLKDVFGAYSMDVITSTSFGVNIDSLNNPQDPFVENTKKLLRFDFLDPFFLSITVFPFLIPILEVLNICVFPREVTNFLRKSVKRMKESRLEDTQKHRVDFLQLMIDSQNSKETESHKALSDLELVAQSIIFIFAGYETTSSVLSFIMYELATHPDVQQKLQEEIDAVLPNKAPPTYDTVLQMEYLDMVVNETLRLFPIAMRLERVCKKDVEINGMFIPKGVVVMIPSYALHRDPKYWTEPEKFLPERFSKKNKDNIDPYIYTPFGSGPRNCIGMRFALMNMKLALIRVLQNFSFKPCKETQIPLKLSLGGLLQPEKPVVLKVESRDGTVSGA
Chain of Prostaglandin G/H synthase 1 (Homo sapiens) (P23219 whole entry): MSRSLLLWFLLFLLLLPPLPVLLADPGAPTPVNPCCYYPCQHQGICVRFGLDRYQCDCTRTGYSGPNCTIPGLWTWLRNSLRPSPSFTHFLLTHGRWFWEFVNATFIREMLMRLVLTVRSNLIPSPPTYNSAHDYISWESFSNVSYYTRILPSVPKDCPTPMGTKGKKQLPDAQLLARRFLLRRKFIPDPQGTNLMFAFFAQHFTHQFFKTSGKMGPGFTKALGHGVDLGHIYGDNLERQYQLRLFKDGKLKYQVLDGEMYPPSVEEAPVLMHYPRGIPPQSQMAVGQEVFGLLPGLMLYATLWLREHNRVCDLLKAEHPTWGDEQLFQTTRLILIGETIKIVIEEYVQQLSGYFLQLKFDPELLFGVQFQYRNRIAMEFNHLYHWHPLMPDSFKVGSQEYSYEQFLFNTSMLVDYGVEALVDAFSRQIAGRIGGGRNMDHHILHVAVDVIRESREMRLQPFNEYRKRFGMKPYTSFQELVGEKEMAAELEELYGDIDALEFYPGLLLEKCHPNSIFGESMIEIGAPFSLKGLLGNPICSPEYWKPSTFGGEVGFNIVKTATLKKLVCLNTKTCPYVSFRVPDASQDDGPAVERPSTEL
Chain of Cytochrome P450 2C9 (P11712 whole entry): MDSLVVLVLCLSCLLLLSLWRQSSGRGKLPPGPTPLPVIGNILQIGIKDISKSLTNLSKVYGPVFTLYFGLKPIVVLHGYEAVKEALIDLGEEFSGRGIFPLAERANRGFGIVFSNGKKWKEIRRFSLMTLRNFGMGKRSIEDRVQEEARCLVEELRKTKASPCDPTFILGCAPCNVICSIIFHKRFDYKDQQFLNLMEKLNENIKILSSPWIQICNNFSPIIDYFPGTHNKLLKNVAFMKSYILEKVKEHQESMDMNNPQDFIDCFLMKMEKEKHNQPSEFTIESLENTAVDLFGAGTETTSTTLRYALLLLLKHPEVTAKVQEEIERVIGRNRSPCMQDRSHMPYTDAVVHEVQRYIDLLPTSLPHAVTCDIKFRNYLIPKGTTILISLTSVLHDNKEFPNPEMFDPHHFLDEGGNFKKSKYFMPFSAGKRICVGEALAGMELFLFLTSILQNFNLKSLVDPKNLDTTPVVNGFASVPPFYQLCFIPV

In turn, `CN(C)C(=O)Cn1cc(-c2nc([C@@](C)(c3ccc(-c4cnc(N)nc4)cc3)C3CC3)no2)cn1` [BI 665915] returned an MRT in [1] of 3.1 h. The efflux ratio in [2] is 1.9. The inhibition in data set [3] and in [14] was less than 50% each time. In addition, the Activity with Mus musculus [4] turned out to be 110.6%; with Mus musculus [5], 91%; with Mus musculus [12], 22.2%; in the data set on Mus musculus [16], 5.1%. In addition, the values for the IC50 (in data set [6]; against Cytochrome P450 3A4 [9]; against Cytochrome P450 2C9) were 0.0017 µM, more than 30 µM and more than 30 µM, respectively. Further, in data set [7], the Vd was 0.9 L/kg. The results for the bioavailability in [8] and in data set [11] were 45% and 63%, respectively. The TDI result on Cytochrome P450 3A4 [10] is on record as “Not Active”. Moreover, the CL free in the data set on Hepatocyte was 8.7%. The CL with Rattus norvegicus came to 7%. This molecule also had an unbound share (fraction unbound) in [13] of 0.047. For the same molecule, the concentration at 2 h in data set [15] was determined as 152 µM.
